According to publication PMC6716794 (Biochemistry, 2019):
“Also recorded” adds a separate entry of the source.

What was measured:
[1] = target: T1, ProT (prothrombin), pro-ABE I (Homo sapiens, UniProt P00734); experiment: 1D proton line broadening with ProT; assay type: binding; conditions: NMR buffer pH 6.5, 25 °C
Outline: (§1)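 Human plasma proteins: prothrombin, and thrombin blocked with PPACK (4:1 PPACK:thrombin, 37 °C, 30 min). Both were exchanged by ultrafiltration into NMR buffer (25 mM H3PO4, 150 mM NaCl, 0.2 mM EDTA, pH 6.5), and concentrations were set by E1%280 (13.8 prothrombin, 18.3 thrombin). Peptide at about 10-fold excess. Peptide 1H spectra were compared with and without enzyme.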

[2] = test system: PPACK-thrombin, ABE I; experiment: 1D proton line broadening with PPACK-thrombin; assay type: binding, human; conditions: NMR buffer pH 6.5, 25 °C
Outline: as §1

[3] = target: T1, ProT (prothrombin), pro-ABE I; experiment: 1D and 2D 1H,15N-HSQC NMR titration with ProT; assay type: binding; conditions: [15N]-labeled at F55, K51, E53, D58 and E60; pH 6.5, 25 °C
Outline: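 Human plasma prothrombin buffer-exchanged into NMR buffer (25 mM H3PO4, 150 mM NaCl, 0.2 mM EDTA, pH 6.5). 15N-labeled PAR1 peptide held constant at 50 μM while protein was serially diluted from 115 or 150 μM. 1D/2D 1H,15N-HSQC shifts were fitted to a quadratic binding equation for KD, with Monte-Carlo errors assuming 10% dilution error. Titrations were run at least in duplicate.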

[4] = test system: thrombin ABE I; conditions: ligand bound to ABE II; cited from earlier work

For “PAR1P (49–62, P54): native PAR1 sequence peptide, residues 49–62, P54 (NDKYEPFWEDEEKN; UniProt P25116 49-62, looked up, fragment)”, which “1D proton line broadening with ProT (PAR1P)” value ([1]; 780 μM PAR1P with 59 μM ProT, residues D50, K51, E53, F55, D58, E60) is on record?
Its value is “Substantial amide proton peak broadening; also recorded: moderate interactions with ProT”.

And the “1D proton line broadening with PPACK-thrombin (PAR1P)” value ([2]; 900 μM PAR1P with 97 μM PPACK-thrombin)?
The value was “increase in line broadening; also recorded: the interactions increased upon formation of mature thrombin”.

Which “1D proton line broadening with ProT (PAR1G)” value ([1]; 830 μM PAR1G with 83 μM ProT) does the source give for “PAR1G (49–62, P54G): weak binding PAR1 variant, residues 49–62 with P54G (NDKYEGFWEDEEKN; UniProt P25116 49-62, looked up, fragment P54G)” here?
The value was 1D proton line broadening could still be observed.

And the “1D proton line broadening with mature thrombin (PAR1G)” value ([2]; 870 μM PAR1G with 87 μM PPACK-thrombin)?
Its value is “increased further with the mature thrombin; also recorded: the interactions increased upon formation of mature thrombin”.

What about the “Binding with pro-ABE I on ProT” value [3] of the same substance?
The value was “very weak binding with pro-ABE I on ProT”.

For “GpIbα: platelet receptor glycoprotein GpIbα, binds thrombin ABE II”, which “Effect on affinity of thrombomodulin TM456 for thrombin ABE I” value [4] is on record?
Its value is “the affinity of thrombomodulin TM456 for ABE I decreases”.
